Data: ChEMBL document CHEMBL1127691, “Discovery, synthesis, and bioactivity of bis(heteroaryl)piperazines. 1. A novel class of non-nucleoside HIV-1 reverse transcriptase inhibitors” (J Med Chem, 1994)

Tests used:
[1] = tested on: Human immunodeficiency virus 1; test: Effective antiviral dose required to block the spread of HIV-1D34 infection in human peripheral blood mononuclear cells; type: functional; conditions: read-out: ED50 (the source's name)
Summary of the method: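 PBMC (1 × 10^6 cells) infected with HIV-1 D34 inoculum containing 1 ng p24, cultured at 37 °C in 5% CO2. Replication read as supernatant p24 at day 4. ED50 = 50% effective antiviral dose, estimated in some cases.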

[2] = Tested for the drug concentration required to decrease […] infected human peripheral blood mononuclear cell viability compared to uninfected controls; type: functional
Summary of the method: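 Uninfected and HIV-1 D34-infected PBMC at 37 °C, 5% CO2. Viability taken from mitogen-stimulated cell proliferation. CC50 is the concentration lowering viability relative to uninfected controls; mostly estimated.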

[3] = target: Human immunodeficiency virus type 1 reverse transcriptase (Human immunodeficiency virus 1) (UniProt Q72547); test: In vitro inhibitory activity against HIV-1 reverse transcriptase at 100 uM
Summary of the method: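 Recombinant HIV-1 RT (p51/p66 heterodimer, 90–95% pure, 0.0274 μM) with poly(rA) 10 μg/mL and (dT)10 primer 5 μg/mL; 8 μM α-35S-dTTP, 50 mM Tris-HCl pH 8.3, 10 mM MgCl2, 60 mM NaCl, 20 mM DTT, 0.05% NP-40. 37 °C, 15 min; TCA-precipitated label counted on filters. Percent inhibition at 100 μM, mean of at least two determinations.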

MT2 [4] = test: Tested for the drug concentration required to decrease HIV-1IIIb infected MT-2 cell viability compared to uninfected controls; type: functional; conditions: Homo sapiens
Summary of the method: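 MT-2 cells with HIV-1 IIIb (MOI 0.001), 4-day culture. Viability by trypan blue exclusion. CC50 is the concentration lowering viability relative to uninfected controls; mostly estimated.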

MT2 [5] = test: Effective antiviral dose required to block the spread of HIV-1 IIIb infection in MT-2 cells by monitoring the formation of syncytia; type: functional; conditions: Homo sapiens, read-out: ED50 (the source's name)
Summary of the method: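 MT-2 cells infected with HIV-1 IIIb at MOI 0.001, held at 37 °C in 5% CO2. Syncytium formation scored 4 days post-infection, at peak cytopathic effect. ED50 is the dose giving 50% reduction in syncytia; some values were estimated, and ">" means 50% was not reached at the top concentration.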

[6] = Selective index is the ratio of inhibitory concentrations of cellular DNA polymerase alpha to HIV-1 reverse transcriptase
Summary of the method: (§1)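 Index = IC50 for cellular DNA polymerase α or δ divided by IC50 for HIV-1 RT. RT IC50 measured with recombinant RT and poly(rA):oligo(dT)10 template:primer.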

[7] = Selective index is the ratio of inhibitory concentrations of cellular DNA polymerase delta to HIV-1 reverse transcriptase; summary of the method: as §1

CCN(CC)c1cccnc1N1CCN(C(=O)c2cc3ccccc3[nH]2)CC1
EC50 [1]: 1 µM | CC50 [2]: > 10 µM | inhibition [3]: 69%

CNC(=O)c1cccnc1N1CCN(C(=O)c2cc3ccccc3[nH]2)CC1
inhibition [3]: 0%

COc1c(C)cc(CN2CCN(c3ccccn3)CC2)cc1C
EC50 [1]: > 10 µM | CC50 [2]: > 100 µM | inhibition [3]: 0%

CCCNc1cccnc1N1CCN(C(=O)c2cc3ccccc3[nH]2)CC1
EC50 [1]: 0.1 µM | CC50 [2]: > 100 µM | inhibition [3]: 64%

CCNc1ccccc1N1CCN(C(=O)c2cc3ccccc3[nH]2)CC1
EC50 [1]: 1 µM | CC50 [2]: > 100 µM | inhibition [3]: 78%

COc1ccc(N2CCN(C(=O)c3cc4ccccc4[nH]3)CC2)c(OC)c1
inhibition [3]: 7%

CCNc1cccnc1N1CCN(C(=O)c2cccc3cc[nH]c23)CC1
EC50 [1]: 1 µM | CC50 [2]: > 100 µM | inhibition [3]: 87%

COc1c(C)cc(CN2CCN(c3ncccn3)CC2)cc1C
inhibition [3]: 0%

CC(C)Nc1ccc(N2CCN(C(=O)c3ccc4[nH]ccc4c3)CC2)nc1
inhibition [3]: 0%

CCC(CC)Nc1cccnc1N1CCN(C(=O)c2cc3ccccc3[nH]2)CC1
EC50 [1]: 0.1 µM | CC50 [2]: > 10 µM | inhibition [3]: 82%

CC(C)Nc1ccc(F)cc1N1CCN(C(=O)c2cc3ccccc3[nH]2)CC1
EC50 [1]: 0.1 µM | CC50 [2]: > 100 µM | inhibition [3]: 77%

CCNc1cccnc1N1CCN(C(=O)c2nc3ccccc3[nH]2)CC1
EC50 [1]: 10 µM | CC50 [2]: > 10 µM | inhibition [3]: 69%

CC(C)NCc1cccnc1N1CCN(C(=O)c2cc3ccccc3[nH]2)CC1
inhibition [3]: 0%

COc1ccc2[nH]c(C(=O)N3CCN(c4ncccc4NC(C)C)CC3)cc2c1
EC50 [1]: 0.001 µM | CC50 (MT2 [4]): > 25 µM | EC50 (MT2 [5]): 0.3 µM | inhibition [3]: 97% | Selectivity index [6]: 1500 | Selectivity index [7]: 8000

CC(C)Nc1ccccc1N1CCN(C(=O)c2cc3ccccc3[nH]2)CC1
inhibition [3]: 87%

COc1c(C)cc(CN2CCN(c3ncccc3NC(C)C)CC2)cc1C
EC50 [1]: 1 µM | CC50 [2]: ~10 µM | inhibition [3]: 84%

CC(C)Nc1cccnc1N1CCN(C(=O)c2cc3cc(F)ccc3[nH]2)CC1
EC50 [1]: 0.003 µM | CC50 (MT2 [4]): > 26 µM | EC50 (MT2 [5]): 0.3 µM | inhibition [3]: 96% | Selectivity index [6]: 810 | Selectivity index [7]: 10000

CCNc1cccnc1N1CCN(C(=O)c2ccc[nH]2)CC1
EC50 [1]: > 1 µM | CC50 [2]: > 100 µM | inhibition [3]: 87%

CCNc1cccnc1N1CCN(C(=O)c2cc(C)c(OC)c(C)c2)CC1
EC50 [1]: 1 µM | CC50 [2]: > 100 µM | inhibition [3]: 69%

Nc1cccnc1N1CCN(C(=O)c2cc3ccccc3[nH]2)CC1
EC50 [1]: > 10 µM | CC50 [2]: > 100 µM | inhibition [3]: 20%

CCOc1ccccc1N1CCN(C(=O)c2cc3ccccc3[nH]2)CC1
EC50 [1]: > 1 µM | CC50 [2]: < 10 µM | inhibition [3]: 76%

O=C(c1cc2ccccc2[nH]1)N1CCN(c2ncccc2[N+](=O)[O-])CC1
inhibition [3]: 5%

CCNc1cccnc1N1CCN(C(=O)c2cnccn2)CC1
inhibition [3]: 0%

CCNc1cccnc1N1CCN(C(=O)c2cc3cc(OC)ccc3[nH]2)CC1.CS(=O)(=O)O [ATEVIRDINE SULPHATE]
EC50 [1]: 0.001 µM | CC50 (MT2 [4]): > 20 µM | EC50 (MT2 [5]): < 0.2 µM | inhibition [3]: 92% | Selectivity index [6]: 200 | Selectivity index [7]: 1500

CCOc1ccccc1N1CCN(Cc2cc(C)c(OC)c(C)c2)CC1
inhibition [3]: 0%

O=C(c1cc2ccccc2[nH]1)N1CCN(c2ncccc2NCC2CC2)CC1
EC50 [1]: 0.01 µM | CC50 [2]: > 100 µM | inhibition [3]: 71%

Cc1cn([C@H]2C[C@H](N=[N+]=[N-])[C@@H](CO)O2)c(=O)[nH]c1=O [ZIDOVUDINE]
EC50 [1]: 0.001 µM | CC50 (MT2 [4]): 123 µM | EC50 (MT2 [5]): 0.07 µM | CC50 [2]: 10 µM

CCNc1cccnc1N1CCN(C(=O)c2cc3ccccc3s2)CC1
EC50 [1]: 10 µM | CC50 [2]: ~100 µM | inhibition [3]: 50%

CCN(C(C)=O)c1cccnc1N1CCN(C(=O)c2cc3ccccc3[nH]2)CC1
inhibition [3]: 8%

CC(=O)Nc1cccnc1N1CCN(C(=O)c2cc3ccccc3[nH]2)CC1
EC50 [1]: > 10 µM | CC50 [2]: > 100 µM | inhibition [3]: 0%

CC(C)Nc1cnnc(N2CCN(C(=O)c3ccc4[nH]ccc4c3)CC2)c1
inhibition [3]: 39%

CC(C)(C)Nc1cccnc1N1CCN(C(=O)c2cc3cc(F)ccc3[nH]2)CC1
EC50 [1]: 0.01 µM | CC50 (MT2 [4]): > 23 µM | EC50 (MT2 [5]): 0.23 µM | inhibition [3]: 89% | Selectivity index [6]: 233 | Selectivity index [7]: 1670

COC(=O)c1cccnc1N1CCN(C(=O)c2cc3ccccc3[nH]2)CC1
inhibition [3]: 82%

CCOc1ccccc1N1CCN(C(=O)c2cc(C)c(OC)c(C)c2)CC1
EC50 [1]: > 1 µM | CC50 [2]: < 10 µM | inhibition [3]: 0%

CCNc1cccnc1N1CCN(C(=O)c2ccco2)CC1
EC50 [1]: > 10 µM | CC50 [2]: > 100 µM | inhibition [3]: 39%

CCNc1cccnc1N1CCN(C(=O)c2cc3ccccc3o2)CC1
EC50 [1]: 10 µM | CC50 [2]: > 10 µM | inhibition [3]: 37%

CC(C)(C)C(=O)c1cccnc1N1CCN(C(=O)c2cc3ccccc3[nH]2)CC1
inhibition [3]: 58%

COc1ccccc1N1CCN(C(=O)c2cc3ccccc3[nH]2)CC1
inhibition [3]: 33%

CC(C)Nc1cc(C(F)(F)F)ccc1N1CCN(C(=O)c2cc3ccccc3[nH]2)CC1
EC50 [1]: ~1 µM | CC50 [2]: > 10 µM | inhibition [3]: 22%

CCNc1cccnc1N1CCN(C(=O)c2ccc3ccccc3c2)CC1
EC50 [1]: 10 µM | CC50 [2]: > 10 µM | inhibition [3]: 74%

CCNc1cccnc1N1CCN(C(=O)c2cccc3[nH]ccc23)CC1
inhibition [3]: 28%

COc1c(C)cc(C(=O)N2CCN(c3ccccn3)CC2)cc1C
EC50 [1]: > 10 µM | CC50 [2]: > 100 µM | inhibition [3]: 5%

CCCNc1cccnc1N1CCN(Cc2cc(C)c(OC)c(C)c2)CC1
inhibition [3]: 60%

CCOC(=O)c1cccnc1N1CCN(C(=O)c2cc3ccccc3[nH]2)CC1
inhibition [3]: 68%

O=C(c1cc2ccccc2[nH]1)N1CCN(c2ncccc2NCc2ccccc2)CC1
inhibition [3]: 14%

CC(=O)c1cccnc1N1CCN(C(=O)c2cc3ccccc3[nH]2)CC1
inhibition [3]: 30%

CCNc1cccnc1N1CCN(C(=O)c2cccs2)CC1
EC50 [1]: ~10 µM | CC50 [2]: > 100 µM | inhibition [3]: 60%

CCNc1cccnc1N1CCN(C(=O)c2ccc3[nH]ccc3c2)CC1
EC50 [1]: ~10 µM | CC50 [2]: > 100 µM | inhibition [3]: 45%

CC(C)(C)NC(=O)c1cccnc1N1CCN(C(=O)c2cc3ccccc3[nH]2)CC1
inhibition [3]: 50%

N#Cc1ccccc1N1CCN(C(=O)c2cc3ccccc3[nH]2)CC1
inhibition [3]: 0%

CCc1ccccc1N1CCN(C(=O)c2cc3ccccc3[nH]2)CC1
inhibition [3]: 0%

CNc1cccnc1N1CCN(C(=O)c2cc3ccccc3[nH]2)CC1
EC50 [1]: ~1 µM | CC50 [2]: > 10 µM | inhibition [3]: 85%

CCNc1cccnc1N1CCN(C(=O)c2cc3c(C)c(OC)c(C)c(C)c3[nH]2)CC1
EC50 [1]: > 10 µM | CC50 [2]: > 10 µM | inhibition [3]: 63%

CCNc1cccc(N2CCN(C(=O)c3ccc4[nH]ccc4c3)CC2)n1
inhibition [3]: 0%

COc1c(C)cc(C(=O)N2CCN(c3ncccc3NC(C)C)CC2)cc1C
EC50 [1]: 0.1 µM | CC50 [2]: > 10 µM | inhibition [3]: 78%

CCNc1cccnc1N1CCN(C(=O)c2nc3ccccc3o2)CC1
inhibition [3]: 0%

O=C(c1cc2ccccc2[nH]1)N1CCN(c2ncccc2NCC(F)(F)F)CC1
EC50 [1]: 1 µM | CC50 [2]: > 10 µM | inhibition [3]: 40%

CC(C)Nc1cc(F)ccc1N1CCN(C(=O)c2cc3ccccc3[nH]2)CC1
EC50 [1]: 0.1 µM | CC50 [2]: > 10 µM | inhibition [3]: 83%

CCNc1cccnc1N1CCN(C(=O)c2cnc3ccccc3c2)CC1
inhibition [3]: 14%

CCNc1cccnc1N1CCN(C(=O)c2nc3ccccc3s2)CC1
inhibition [3]: 0%

CCC(C)Nc1cccnc1N1CCN(C(=O)c2cc3ccccc3[nH]2)CC1 (configuration not stated)
EC50 [1]: 0.01 µM | CC50 [2]: > 10 µM | inhibition [3]: 95%

CC(C)C(=O)c1cccnc1N1CCN(C(=O)c2cc3ccccc3[nH]2)CC1
inhibition [3]: 26%

CCC(=O)c1cccnc1N1CCN(C(=O)c2cc3ccccc3[nH]2)CC1
inhibition [3]: 40%

CCNc1cccnc1N1CCN(C(=O)c2c[nH]c3ccccc23)CC1
inhibition [3]: 22%

CCNc1cccnc1N1CCN(C(=O)c2cc3ccccc3oc2=O)CC1
inhibition [3]: 16%

CCNc1cccnc1N1CCN(Cc2cc3ccccc3[nH]2)CC1
EC50 [1]: 1 µM | inhibition [3]: 64%

CCNc1cccnc1N1CCN(C(=O)c2ccc3ccccc3n2)CC1
inhibition [3]: 0%

N#Cc1cccnc1N1CCN(C(=O)c2cc3ccccc3[nH]2)CC1
inhibition [3]: 5%
